Assay results published in ChEMBL document CHEMBL4350969, “Falcipain Inhibitors Based on the Natural Product Gallinamide A Are Potent in Vitro and in Vivo Antimalarials” (J Med Chem, 2019).
Active and inactive are the calls of the source. The rule behind the calls is not given here.

Columns and labels:
[1] = molecular target: T1, Cysteine protease falcipain-3 (Plasmodium falciparum, UniProt Q9NAW4); assay: Inhibition of Plasmodium falciparum N-terminal His-tagged falcipain-3 (33 residues) expressed in Escherichia coli M15 pREP4 using Z-Leu-Arg-AMC as substrate measured after 30 mins by spectrofluorometric method
T1 sequence (Q9NAW4 whole entry): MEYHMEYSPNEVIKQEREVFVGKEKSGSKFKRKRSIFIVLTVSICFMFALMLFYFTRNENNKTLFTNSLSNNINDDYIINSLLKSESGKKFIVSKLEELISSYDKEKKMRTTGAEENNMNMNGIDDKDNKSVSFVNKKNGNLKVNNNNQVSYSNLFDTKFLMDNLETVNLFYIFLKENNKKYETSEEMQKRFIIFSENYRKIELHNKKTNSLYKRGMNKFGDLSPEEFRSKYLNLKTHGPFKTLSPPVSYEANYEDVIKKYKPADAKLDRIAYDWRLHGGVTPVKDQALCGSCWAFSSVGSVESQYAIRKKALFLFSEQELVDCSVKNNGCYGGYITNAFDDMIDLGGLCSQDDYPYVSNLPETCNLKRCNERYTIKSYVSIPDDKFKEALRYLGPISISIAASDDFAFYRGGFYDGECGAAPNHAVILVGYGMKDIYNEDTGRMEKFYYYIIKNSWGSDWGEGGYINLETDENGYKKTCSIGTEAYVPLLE
Summary of the method: (§1)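 Recombinant heterologously expressed FP2 or FP3; inhibition measured by continuous kinetic cleavage of fluorogenic substrate Z-Leu-Arg-AMC.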

Falcipain 2 = molecular target: T2, Falcipain 2 (Plasmodium falciparum, UniProt Q9N6S8); assay: Inhibition of Plasmodium falciparum N-terminal His6-tagged falcipain-2 (35 residues) expressed in Escherichia coli M15 pREP4 using Z-Lue-Arg-AMC as substrate measured after 30 mins by spectrofluorometric method; summary of the method: as §1
T2 sequence (Q9N6S8 whole entry): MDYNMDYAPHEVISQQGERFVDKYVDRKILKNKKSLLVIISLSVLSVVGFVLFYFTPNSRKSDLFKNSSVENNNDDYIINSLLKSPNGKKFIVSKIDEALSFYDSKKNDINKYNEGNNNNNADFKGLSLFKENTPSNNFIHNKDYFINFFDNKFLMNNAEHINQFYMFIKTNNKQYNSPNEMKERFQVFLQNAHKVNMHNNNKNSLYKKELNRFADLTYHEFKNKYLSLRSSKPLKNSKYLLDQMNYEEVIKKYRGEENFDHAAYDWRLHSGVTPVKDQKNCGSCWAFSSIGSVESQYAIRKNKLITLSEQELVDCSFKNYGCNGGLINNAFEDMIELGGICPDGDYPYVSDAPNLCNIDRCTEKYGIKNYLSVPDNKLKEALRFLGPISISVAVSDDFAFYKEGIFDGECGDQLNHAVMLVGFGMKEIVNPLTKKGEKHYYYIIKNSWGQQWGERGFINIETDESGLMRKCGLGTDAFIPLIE

Plasmodium falciparum [2] = assay: Antimalarial activity against synchronized ring stage CQ-sensitive Plasmodium falciparum 3D7 infected in human erythrocytes incubated for 24 hrs followed by compound washout and subsequent compound addition and measured after 48 hrs by YOYO-1 probe-based flow cytometry; format: functional, organism-based
Plasmodium falciparum [3] = assay: Antimalarial activity against synchronized ring stage CQ-resistant Plasmodium falciparum W2 infected in human erythrocytes incubated for 24 hrs followed by compound washout and subsequent compound addition and measured after 48 hrs by YOYO-1 probe-based flow cytometry; format: functional, organism-based
[4] = Half life in Swiss mouse plasma at 1 ug/ml by UPLC-MS analysis; format: ADME, cell-free
Summary of the method: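 Fresh whole blood from non-fasted male Swiss outbred mice; plasma separated by centrifugation. Compound spiked to 1 μg/mL final (0.2% DMSO, 0.4% acetonitrile), kept at 37 °C; aliquots taken over 4 h (n=3 per time point), snap-frozen, protein precipitated with acetonitrile, UPLC-MS (ESI+) against matrix calibration standards. Exponential decay fit gives k; half-life = ln(2)/k.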

[5] = Drug metabolism in human liver microsomes assessed as N,N-bis-demethylation at 10 uM measured after 60 mins in presence of NADPH-generating system by UPLC-MS analysis; format: ADME, Microsome; settings: 1 h
HEK293 = assay: Cytotoxicity against HEK293 cells assessed as reduction in cell viability at 25 uM measured after 18 hrs by alamar blue assay; format: cell-based; settings: human, hek293, 18 h
[6] = Drug metabolism in mouse liver microsomes assessed as N,N-bis-demethylation at 10 uM measured after 60 mins in presence of NADPH-generating system by UPLC-MS analysis; format: ADME, Microsome; settings: 1 h
[7] = Half life in Swiss mouse blood at 1 ug/ml by UPLC-MS analysis; format: ADME, tissue-based; settings: whole blood
Plasmodium berghei [8] = assay: Antimalarial activity against Plasmodium berghei ANKA infected in specific pathogen-free C57BL/6 mouse assessed as reduction in disease severity at 100 mg/kg, po administered once daily for 4 days measured up to 35 days post-infection by rapid staining-based microscopic analysis; format: functional, organism-based
Summary of the method: (§2)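 Female C57BL/6 mice, 8–9 weeks old, inoculated i.p. with 10^6 P. berghei ANKA-parasitized red cells. Compound dissolved in DMSO, diluted in 154 mM NaCl, given by oral gavage at 100 mg/kg on days 4, 5, 6 and 7 post-infection. Tail-vein thin smears stained with Rapid Stain, % parasitemia by microscopy; mice euthanized at signs of severe disease.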

Plasmodium berghei [9] = assay: Antimalarial activity against Plasmodium berghei ANKA infected in specific pathogen-free C57BL/6 mouse assessed as reduction in parasitemia at 50 mg/kg, ip administered once daily for 4 days measured up to 35 days post-infection by rapid staining-based microscopic analysis; format: functional, organism-based
Summary of the method: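 Established-infection model: female C57BL/6 mice inoculated i.p. with 10^6 PbA-parasitized red cells; compound in DMSO diluted in saline given i.p. at 50 mg/kg on days 4, 5, 6 and 7 post-infection, chloroquine 50 mg/kg as comparator, vehicle controls; 7 mice per group. Tail-vein smears, % parasitemia by microscopy, mean ± SEM; survival recorded.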

Plasmodium berghei [10] = assay: Antimalarial activity against Plasmodium berghei ANKA infected in specific pathogen-free C57BL/6 mouse assessed as reduction in parasitemia at 100 mg/kg, po administered once daily for 4 days measured up to 35 days post-infection by rapid staining-based microscopic analysis; format: functional, organism-based; summary of the method: as §2

Row | SMILES | IC50 [1] [nM] | IC50 (Falcipain 2) [nM] | IC50 (Plasmodium falciparum [2]) [nM] | IC50 (Plasmodium falciparum [3]) [nM] | half-life at 1 ug/ml [4] [min] | Drug metabolism [5] | Activity (HEK293) | Drug metabolism [6] | half-life at 1 ug/ml [7] [min] | Activity (Plasmodium berghei [8]) | Activity (Plasmodium berghei [9]) | Activity (Plasmodium berghei [10])
1 | CC(C)C[C@H](NC(=O)[C@@H]1O[C@H]1C(=O)O)C(=O)NCCCCN=C(N)N | 136 | 68 | – | – | – | – | – | – | – | – | – | –
2 | COC1=CC(=O)N(C(=O)/C=C/[C@H](C)NC(=O)[C@H](CC2CCCCC2)NC(=O)[C@H](CC2CCCCC2)NC(=O)C2CCN(C)CC2)[C@H]1Cc1c[nH]c2ccccc12 | 547 | 455 | 164 | 55 | – | – | – | – | – | – | – | –
3 | COC1=CC(=O)N(C(=O)/C=C/[C@H](C)NC(=O)[C@H](CC(C)C)NC(=O)[C@H](CCc2ccccc2)NC(=O)[C@H](C(C)C)N(C)C)[C@H]1Cc1c[nH]c2ccccc12.O=C(O)C(F)(F)F | 228 | 57 | 5 | 7 | 557 | Metabolite_Detected | Non-Toxic | Metabolite_Detected | 110 | – | – | –
4 | C[C@@H]1CC[C@H]2[C@@H](C)C(=O)O[C@@H]3O[C@@]4(C)CC[C@@H]1[C@]32OO4 [ARTEMISININ] | – | – | 32 | 21 | – | – | – | – | – | – | – | –
5 | COC1=CC(=O)N(C(=O)/C=C/[C@H](C)NC(=O)[C@H](CC2CCCCC2)NC(=O)[C@H](CC(C)C)NC(=O)C2CCN(C)CC2)[C@H]1Cc1c[nH]c2ccccc12 | 480 | 156 | 205 | 59 | – | – | – | – | – | – | – | –
6 | COC1=CC(=O)N(C(=O)/C=C/C(C)(C)NC(=O)[C@H](CC(C)C)NC(=O)[C@H](CC(C)C)NC(=O)[C@H](C(C)C)N(C)C)[C@H]1Cc1c[nH]c2ccccc12 | > 50000 | > 50000 | 6990 | 1020 | – | – | – | – | – | – | – | –
7 | COC1=CC(=O)N(C(=O)/C=C/[C@H](C)NC(=O)[C@H](CC2CCCCC2)NC(=O)[C@H](CC(C)C)NC(=O)[C@H](C(C)C)N(C)C)[C@H]1Cc1c[nH]c2ccccc12 | 407 | 235 | 72 | 37 | – | – | – | – | – | – | – | –
8 | COC1=CC(=O)N(C(=O)/C=C/[C@H](C)NC(=O)[C@H](CC(C)C)NC(=O)[C@H](CC(C)C)NC(=O)[C@H](C(C)C)N(C)C)[C@H]1Cc1c[nH]c2ccccc12.O=C(O)C(F)(F)F | – | – | – | – | < 2 | – | Non-Toxic | – | < 2 | – | – | –
9 | COC1=CC(=O)N(C(=O)/C=C/[C@H](CC2CCCCC2)NC(=O)[C@H](CC(C)C)NC(=O)[C@H](CC(C)C)NC(=O)[C@H](C(C)C)N(C)C)[C@H]1Cc1c[nH]c2ccccc12 | 2570 | 270 | 76 | 54 | – | – | – | – | – | – | – | –
10 | COC1=CC(=O)N(C(=O)/C=C/[C@H](C)NC(=O)[C@H](CC(C)C)NC(=O)[C@H](Cc2ccccc2)NC(=O)[C@H](C(C)C)N(C)C)[C@H]1Cc1c[nH]c2ccccc12 | 851 | 60 | 24 | 10 | – | – | – | – | – | – | – | –
11 | COC1=CC(=O)N(C(=O)/C=C/[C@@H](NC(=O)[C@H](CC(C)C)NC(=O)[C@H](CC2CCCCC2)NC(=O)[C@H](C(C)C)N(C)C)C2CCCCC2)[C@H]1Cc1c[nH]c2ccccc12 | 490 | 169 | 83 | 95 | – | – | – | – | – | – | – | –
12 | COC1=CC(=O)N(C(=O)/C=C/[C@H](C)NC(=O)C(C)(C)NC(=O)[C@H](CC(C)C)NC(=O)[C@H](C(C)C)N(C)C)[C@H]1Cc1c[nH]c2ccccc12 | > 50000 | > 50000 | > 10000 | 3730 | – | – | – | – | – | – | – | –
13 | CCN(CC)CCCC(C)Nc1ccnc2cc(Cl)ccc12 (stereo unspecified) | – | – | – | – | – | – | – | – | – | Active | Active | Active
14 | COC1=CC(=O)N(C(=O)/C=C/[C@H](C)NC(=O)[C@H](CCc2ccccc2)NC(=O)[C@H](CC2CCCCC2)NC(=O)[C@H](C(C)C)N(C)C)[C@H]1Cc1c[nH]c2ccccc12 | 8790 | 3520 | 1250 | 478 | – | – | – | – | – | – | – | –
15 | COC1=CC(=O)N(C(=O)/C=C/[C@@H](NC(=O)[C@H](CC(C)C)NC(=O)[C@H](CC(C)C)NC(=O)[C@H](C(C)C)N(C)C)C2CCCCC2)[C@H]1Cc1c[nH]c2ccccc12.O=C(O)C(F)(F)F | 484 | 84 | 9 | 10 | > 600 | Metabolite_Detected | Non-Toxic | Metabolite_Detected | > 600 | – | – | –
16 | COC1=CC(=O)N(C(=O)/C=C/[C@H](C)NC(=O)[C@H](CCc2ccccc2)NC(=O)[C@H](CC(C)C)NC(=O)[C@H](C(C)C)N(C)C)[C@H]1Cc1c[nH]c2ccccc12 | 10200 | 3100 | 2590 | 691 | – | – | – | – | – | – | – | –
17 | COC1=CC(=O)N(C(=O)/C=C/[C@H](C)NC(=O)[C@H](CC2CCCCC2)NC(=O)[C@H](CC2CCCCC2)NC(=O)[C@H](C(C)C)N(C)C)[C@H]1Cc1c[nH]c2ccccc12 | 459 | 464 | 229 | 119 | – | – | – | – | – | – | – | –
18 | COC1=CC(=O)N(C(=O)/C=C/[C@H](C)NC(=O)[C@H](CC(C)C)NC(=O)[C@H](CC2CCCCC2)NC(=O)[C@H](C(C)C)N(C)C)[C@H]1Cc1c[nH]c2ccccc12 | 131 | 59 | 14 | 11 | – | – | – | – | – | – | – | –
